Experimental data from ChEMBL document CHEMBL1221342, “Synthesis and in vitro antitumor activity of new 4,5-dihydropyrazole derivatives” (Bioorg Med Chem, 2010).

How the values were obtained:
HL-60(TB) = assay: Growth inhibition of human HL-60(TB) cells after 48 hrs by SRB assay; type: functional; conditions: HL-60, 48 h; for TGI: read-out: pTGI (converted)
In short: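 NCI 60-cell-line screen: cells grown in RPMI1640 with 5% fetal calf serum and 2 mM L-glutamine, preincubated 24 h, then exposed to compound in DMSO at five concentrations (10^-4 to 10^-8 M) for 48 h continuous exposure. Growth estimated by sulforhodamine B protein assay; reported as pGI50 (-log molar concentration inhibiting net cell growth by 50%).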

K562 = assay: Growth inhibition of human K562 cells after 48 hrs by SRB assay; type: functional; conditions: K562, 48 h; for TGI: read-out: pTGI (converted)
In short: (§1)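 NCI 60-cell-line screen. Cells grown in RPMI1640 with 5% fetal calf serum and 2 mM L-glutamine, with inoculum density set by cell line. Preincubated 24 h, then given compound in DMSO at 10^-4 to 10^-8 M (five 10-fold steps) for 48 h continuous exposure. Growth measured by SRB protein assay. GI50, TGI and LC50 reported as –log molar.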

SR = assay: Growth inhibition of human SR cells after 48 hrs by SRB assay; type: functional; conditions: for TGI: read-out: pTGI (converted); in short: as §1
EKVX = assay: Growth inhibition of human EKVX cells after 48 hrs by SRB assay; type: functional; conditions: for TGI: read-out: pTGI (converted); in short: as §1
HOP-62 = assay: Growth inhibition of human HOP62 cells after 48 hrs by SRB assay; type: functional; conditions: HOP-62, 48 h; for TGI: read-out: pTGI (converted); in short: as §1
NCI-H322M = assay: Growth inhibition of human NCI-H322M cells after 48 hrs by SRB assay; type: functional; conditions: for TGI: read-out: pTGI (converted); in short: as §1
NCI-H460 [1] = assay: Growth inhibition of human NCI-H460 cells after 48 hrs by SRB assay; type: functional; conditions: NCI-H460, 48 h; for TGI: read-out: pTGI (converted); in short: as §1
HCC 2998 = assay: Growth inhibition of human HCC2998 cells after 48 hrs by SRB assay; type: functional; conditions: HCC 2998, 48 h; in short: as §1
HCT-116 = assay: Growth inhibition of human HCT116 cells after 48 hrs by SRB assay; type: functional; conditions: HCT-116, 48 h; for TGI: read-out: pTGI (converted); in short: as §1
HCT-15 = assay: Growth inhibition of human HCT15 cells after 48 hrs by SRB assay; type: functional; conditions: HCT-15, 48 h; for TGI: read-out: pTGI (converted); in short: as §1
HT-29 = assay: Growth inhibition of human HT-29 cells after 48 hrs by SRB assay; type: functional; conditions: HT-29, 48 h; for TGI: read-out: pTGI (converted); in short: as §1
SW-620 = assay: Growth inhibition of human SW620 cells after 48 hrs by SRB assay; type: functional; conditions: SW-620, 48 h; for TGI: read-out: pTGI (converted); in short: as §1
SF-268 = assay: Growth inhibition of human SF268 cells after 48 hrs by SRB assay; type: functional; conditions: SF-268, 48 h; in short: as §1
SF-295 = assay: Growth inhibition of human SF295 cells after 48 hrs by SRB assay; type: functional; conditions: SF-295, 48 h; in short: as §1
SF-539 = assay: Growth inhibition of human SF539 cells after 48 hrs by SRB assay; type: functional; conditions: SF-539, 48 h; for TGI: read-out: pTGI (converted); in short: as §1
SNB-75 = assay: Growth inhibition of human SNB75 cells after 48 hrs by SRB assay; type: functional; conditions: SNB-75, 48 h; for TGI: read-out: pTGI (converted); in short: as §1
U-251 = assay: Growth inhibition of human U251 cells after 48 hrs by SRB assay; type: functional; conditions: U-251, 48 h; for TGI: read-out: pTGI (converted); in short: as §1
Malme-3M = assay: Growth inhibition of human MALME-3M cells after 48 hrs by SRB assay; type: functional; conditions: for TGI: read-out: pTGI (converted); in short: as §1
MDA-MB-435 = assay: Growth inhibition of human MDA-MB-435 cells after 48 hrs by SRB assay; type: functional; conditions: MDA-MB-435, 48 h; for TGI: read-out: pTGI (converted); in short: as §1
SK-MEL-5 = assay: Growth inhibition of human SK-MEL-5 cells after 48 hrs by SRB assay; type: functional; conditions: SK-MEL-5, 48 h; for TGI: read-out: pTGI (converted); in short: as §1
UACC-62 = assay: Growth inhibition of human UACC62 cells after 48 hrs by SRB assay; type: functional; conditions: UACC-62, 48 h; for TGI: read-out: pTGI (converted); in short: as §1
IGROV-1 = assay: Growth inhibition of human IGROV1 cells after 48 hrs by SRB assay; type: functional; conditions: IGROV-1, 48 h; for TGI: read-out: pTGI (converted); in short: as §1
OVCAR-4 = assay: Growth inhibition of human OVCAR4 cells after 48 hrs by SRB assay; type: functional; conditions: OVCAR-4, 48 h; for TGI: read-out: pTGI (converted); in short: as §1
OVCAR-8 = assay: Growth inhibition of human OVCAR8 cells after 48 hrs by SRB assay; type: functional; conditions: OVCAR-8, 48 h; for TGI: read-out: pTGI (converted); in short: as §1
NCI/ADR-RES = assay: Growth inhibition of human NCI/ADR-RES cells after 48 hrs by SRB assay; type: functional; conditions: for TGI: read-out: pTGI (converted); in short: as §1
SK-OV-3 = assay: Growth inhibition of human SKOV3 cells after 48 hrs by SRB assay; type: functional; conditions: SK-OV-3, 48 h; for TGI: read-out: pTGI (converted); in short: as §1
786-0 = assay: Growth inhibition of human 786-0 cells after 48 hrs by SRB assay; type: functional; conditions: 786-0, 48 h; for TGI: read-out: pTGI (converted); in short: as §1
CAKI-1 = assay: Growth inhibition of human Caki1 cells after 48 hrs by SRB assay; type: functional; conditions: CAKI-1, 48 h; for TGI: read-out: pTGI (converted); in short: as §1
UO-31 = assay: Growth inhibition of human UO31 cells after 48 hrs by SRB assay; type: functional; conditions: UO-31, 48 h; for TGI: read-out: pTGI (converted); in short: as §1
DU-145 = assay: Growth inhibition of human DU145 cells after 48 hrs by SRB assay; type: functional; conditions: DU-145, 48 h; for TGI: read-out: pTGI (converted); in short: as §1
[2] = Growth inhibition of human Hs 578T cells after 48 hrs by SRB assay; type: functional; conditions: for TGI: read-out: pTGI (converted); in short: as §1
T47D = assay: Growth inhibition of human T47D cells after 48 hrs by SRB assay; type: functional; conditions: read-out: pTGI (converted); in short: as §1
NCI-H460 [3] = assay: Cytotoxicity against human NCI-H460 cells after 72 hrs by SRB assay; type: functional, cell-based; conditions: NCI-H460, 72 h
In short: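 NCI-H460 (ATCC) cells seeded in 96-well plates in growth medium. Scalar drug concentrations added 24 h after plating, then 72 h exposure. Surviving cells stained with sulforhodamine B, OD read at 570 nm. IC50 (50% growth inhibition) fitted from dose–response curves. Mean ± SE of at least three independent experiments.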

M14 = assay: Growth inhibition of human M14 cells after 48 hrs by SRB assay; type: functional; conditions: M14, 48 h; in short: as §1
SK-MEL-28 = assay: Growth inhibition of human SK-MEL-28 cells after 48 hrs by SRB assay; type: functional; conditions: SK-MEL-28, 48 h; in short: as §1

## CCN(CC)c1ccc(C2CC(c3cc(OC)c(OC)c(OC)c3)=NN2)cc1 (stereo unspecified)
HL-60(TB)
  GI50: 251 nM
  TGI: 2000 nM
K562
  GI50: 398 nM
  TGI: 12600 nM
SR
  GI50: 251 nM
  TGI: 1000 nM
EKVX
  GI50: 398 nM
  TGI: 794 nM
HOP-62
  GI50: 316 nM
  TGI: 3980 nM
NCI-H322M
  GI50: > 100000 nM
  TGI: > 100000 nM
NCI-H460 [1]
  GI50: 316 nM
  TGI: 12600 nM
HCC 2998
  GI50: 631 nM
HCC 2998; read-out: pTGI (converted)
  TGI: 7940 nM
HCT-116
  GI50: 251 nM
  TGI: 1000 nM
HCT-15
  GI50: 631 nM
  TGI: > 100000 nM
HT-29
  GI50: 316 nM
  TGI: > 100000 nM
SW-620
  GI50: 398 nM
  TGI: > 100000 nM
SF-268
  GI50: 794 nM
SF-295
  GI50: 100 nM
SF-295; read-out: pTGI (converted)
  TGI: 316 nM
SF-539
  GI50: 316 nM
  TGI: 1260 nM
SNB-75
  GI50: 200 nM
  TGI: 631 nM
U-251
  GI50: 398 nM
  TGI: > 100000 nM
Malme-3M
  GI50: 20000 nM
  TGI: > 100000 nM
MDA-MB-435
  GI50: 158 nM
  TGI: 316 nM
SK-MEL-5
  GI50: 794 nM
  TGI: 3160 nM
UACC-62
  GI50: 398 nM
  TGI: 50100 nM
IGROV-1
  GI50: 316 nM
  TGI: 6310 nM
OVCAR-4
  GI50: 1000 nM
  TGI: > 100000 nM
OVCAR-8
  GI50: 398 nM
  TGI: 7940 nM
NCI/ADR-RES
  GI50: 501 nM
  TGI: > 100000 nM
SK-OV-3
  GI50: 501 nM
  TGI: > 100000 nM
786-0
  GI50: 158 nM
  TGI: 501 nM
CAKI-1
  GI50: 200 nM
  TGI: 794 nM
UO-31
  GI50: 794 nM
  TGI: > 100000 nM
DU-145
  GI50: 398 nM
  TGI: 1580 nM
[2]
  GI50: 251 nM
  TGI: 631 nM
T47D
  TGI: > 100000 nM
NCI-H460 [3]
  IC50: 300 nM

## COc1cc(C2=NN(C(C)=O)C(c3cc(OC)c(OC)c(OC)c3)C2)ccc1O (stereo unspecified)
HL-60(TB)
  GI50: 158 nM
  TGI: 501 nM
K562
  GI50: 398 nM
  TGI: > 100000 nM
SR
  GI50: 50.1 nM
  TGI: 501 nM
EKVX
  GI50: 794 nM
  TGI: > 100000 nM
HOP-62
  GI50: 501 nM
  TGI: > 100000 nM
NCI-H322M
  GI50: 501 nM
  TGI: > 100000 nM
NCI-H460 [1]
  GI50: 398 nM
  TGI: 15800 nM
HCT-116
  GI50: 398 nM
  TGI: 50100 nM
HCT-15
  GI50: 398 nM
  TGI: > 100000 nM
HT-29
  GI50: 316 nM
  TGI: > 100000 nM
SW-620
  GI50: 316 nM
  TGI: > 100000 nM
SF-268
  GI50: 631 nM
SF-268; read-out: pTGI (converted)
  TGI: > 100000 nM
SF-295
  GI50: 200 nM
SF-539
  GI50: 316 nM
  TGI: 1000 nM
SNB-75
  GI50: 251 nM
  TGI: > 100000 nM
U-251
  GI50: 398 nM
  TGI: > 100000 nM
Malme-3M
  TGI: > 100000 nM
M14
  GI50: 398 nM
M14; read-out: pTGI (converted)
  TGI: > 100000 nM
MDA-MB-435
  GI50: 50.1 nM
  TGI: 200 nM
SK-MEL-28
  GI50: 501 nM
SK-MEL-28; read-out: pTGI (converted)
  TGI: > 100000 nM
SK-MEL-5
  GI50: 63.1 nM
  TGI: 501 nM
UACC-62
  GI50: 316 nM
  TGI: > 100000 nM
IGROV-1
  GI50: 501 nM
  TGI: > 100000 nM
OVCAR-4
  GI50: 398 nM
  TGI: > 100000 nM
OVCAR-8
  GI50: 631 nM
  TGI: > 100000 nM
NCI/ADR-RES
  GI50: 251 nM
  TGI: > 100000 nM
SK-OV-3
  GI50: 316 nM
  TGI: > 100000 nM
786-0
  GI50: 398 nM
  TGI: > 100000 nM
CAKI-1
  GI50: 316 nM
  TGI: > 100000 nM
UO-31
  GI50: 398 nM
  TGI: > 100000 nM
DU-145
  GI50: 316 nM
  TGI: 12600 nM
[2]
  GI50: 200 nM
  TGI: 631 nM
NCI-H460 [3]
  IC50: 210 nM
